Assays:
Mus musculus [1] = assay: Biodistribution of radioactivity in normal mice (ICR) liver after 1 hour of intravenous injection of [125I]-16(IMPY); format: ADME, organism-based; settings: in vivo
How it was run: (§1)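 Male ICR mice, 2-3 months old, 20-30 g, under ether anesthesia, given 0.15 mL of 0.1% bovine serum albumin solution containing the [125I] tracer into the tail vein. Killed by cardiac excision at set times after injection. Organs removed and weighed, then gamma-counted. % dose per organ computed against diluted aliquots of the injected material.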

Mus musculus [2] = assay: Biodistribution of radioactivity in normal mice (ICR) liver after 24 hours of intravenous injection of [125I]-16(IMPY); format: ADME, organism-based; settings: in vivo; how it was run: as §1
Mus musculus [3] = assay: Biodistribution of radioactivity in normal mice (ICR) brain after 2 hours of intravenous injection of [125I]-16(IMPY); format: ADME, organism-based; settings: in vivo; how it was run: as §1
Mus musculus [4] = assay: Biodistribution of radioactivity in normal mice (ICR) skin after 6 hours of intravenous injection of [125I]-16(IMPY); format: ADME, organism-based, Zone of skin; settings: in vivo; how it was run: as §1
Mus musculus [5] = assay: Biodistribution of radioactivity in normal mice (ICR) brain after 2 minutes of intravenous injection of [125I]-16(IMPY); format: ADME, organism-based; settings: in vivo; how it was run: as §1
Mus musculus [6] = assay: Biodistribution of radioactivity in normal mice (ICR) muscle after 1 hr of intravenous injection of [125I]-16(IMPY); format: ADME, organism-based, Muscle tissue; settings: in vivo; how it was run: as §1
Mus musculus [7] = assay: Biodistribution of radioactivity in normal mice (ICR) skin after 30 minutes of intravenous injection of [125I]-16(IMPY); format: ADME, organism-based, Zone of skin; settings: in vivo, 0.5 h; how it was run: as §1
Mus musculus [8] = assay: Biodistribution of radioactivity in normal mice (ICR) liver after 2 minutes of intravenous injection of [125I]-16(IMPY); format: ADME, organism-based; settings: in vivo; how it was run: as §1
Mus musculus [9] = assay: Biodistribution of radioactivity in normal mice (ICR) spleen after 2 hours of intravenous injection of [125I]-16(IMPY); format: ADME, organism-based; settings: in vivo; how it was run: as §1
Mus musculus [10] = assay: Biodistribution of radioactivity in normal mice (ICR) liver after 6 hours of intravenous injection of [125I]-16(IMPY); format: ADME, organism-based; settings: in vivo; how it was run: as §1
Mus musculus [11] = assay: Biodistribution of radioactivity in normal mice (ICR) skin after 1 hour of intravenous injection of [125I]-16(IMPY); format: ADME, organism-based, Zone of skin; settings: in vivo; how it was run: as §1
Mus musculus [12] = assay: Biodistribution of radioactivity in normal mice (ICR) muscle after 24 hours of intravenous injection of [125I]-16(IMPY); format: ADME, organism-based, Muscle tissue; settings: in vivo; how it was run: as §1
Mus musculus [13] = assay: Biodistribution of radioactivity in normal mice (ICR) heart after 6 hours of intravenous injection of [125I]-16(IMPY); format: ADME, organism-based; settings: in vivo; how it was run: as §1
Mus musculus [14] = assay: Biodistribution of radioactivity in normal mice (ICR) liver after 2 hours of intravenous injection of [125I]-16(IMPY); format: ADME, organism-based; settings: in vivo; how it was run: as §1
Mus musculus [15] = assay: Biodistribution of radioactivity in normal mice (ICR) muscle after 6 hours of intravenous injection of [125I]-16(IMPY); format: ADME, organism-based, Muscle tissue; settings: in vivo; how it was run: as §1
Mus musculus [16] = assay: Biodistribution of radioactivity in normal mice (ICR) heart after 1 hour of intravenous injection of [125I]-16(IMPY); format: ADME, organism-based; settings: in vivo; how it was run: as §1
Mus musculus [17] = assay: Biodistribution of radioactivity in normal mice blood after 24 hours of intravenous injection of [125I]-16(IMPY); format: ADME, organism-based; settings: in vivo
How it was run: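 Male ICR mice (2-3 months old, 20-30 g) under ether anesthesia; 0.15 mL of 0.1% bovine serum albumin solution containing the iodine-125 tracer injected into the tail vein. Mice killed by cardiac excision at set times. Organs removed, weighed and gamma-counted. Percent dose per organ derived against diluted aliquots of the injectate.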

Mus musculus [18] = assay: Biodistribution of radioactivity in normal mice (ICR) liver after 30 minutes of intravenous injection of [125I]-16(IMPY); format: ADME, organism-based; settings: in vivo, 0.5 h; how it was run: as §1
Mus musculus [19] = assay: Biodistribution of radioactivity in normal mice (ICR) brain after 30 minutes of intravenous injection of [125I]-16(IMPY); format: ADME, organism-based; settings: in vivo, 0.5 h; how it was run: as §1
Mus musculus [20] = assay: Biodistribution of radioactivity in normal mice (ICR) lung after 30 minutes of intravenous injection of [125I]-16(IMPY); format: ADME, organism-based; settings: in vivo, 0.5 h; how it was run: as §1
Mus musculus [21] = assay: Biodistribution of radioactivity in normal mice (ICR) lung after 2 minutes of intravenous injection of [125I]-16(IMPY); format: ADME, organism-based; settings: in vivo; how it was run: as §1
Mus musculus [22] = assay: Biodistribution of radioactivity in normal mice (ICR) brain after 6 hours of intravenous injection of [125I]-16(IMPY); format: ADME, organism-based; settings: in vivo; how it was run: as §1
Mus musculus [23] = assay: Biodistribution of radioactivity in normal mice (ICR) lung after 2 hours of intravenous injection of [125I]-16(IMPY); format: ADME, organism-based; settings: in vivo; how it was run: as §1
Mus musculus [24] = assay: Biodistribution of radioactivity in normal mice (ICR) heart after 30 minutes of intravenous injection of [125I]-16(IMPY); format: ADME, organism-based; settings: in vivo, 0.5 h; how it was run: as §1
Mus musculus [25] = assay: Biodistribution of radioactivity in normal mice (ICR) spleen after 24 hours of intravenous injection of [125I]-16(IMPY); format: ADME, organism-based; settings: in vivo; how it was run: as §1
Mus musculus [26] = assay: Biodistribution of radioactivity in normal mice (ICR) muscle after 30 minutes of intravenous injection of [125I]-16(IMPY); format: ADME, organism-based, Muscle tissue; settings: in vivo, 0.5 h; how it was run: as §1
Mus musculus [27] = assay: Biodistribution of radioactivity in normal mice (ICR) brain after 24 hours of intravenous injection of [125I]-16(IMPY); format: ADME, organism-based; settings: in vivo; how it was run: as §1

- Dose/organ (Mus musculus [1]): 5.88%
- Dose/organ (Mus musculus [2]): 0.61%
- Dose/organ (Mus musculus [3]): 0.14%
- Dose/organ (Mus musculus [4]): 2.19%
- Dose/organ (Mus musculus [5]): 2.88%
- Dose/organ (Mus musculus [6]): 5.03%
- Dose/organ (Mus musculus [7]): 4.69%
- Dose/organ (Mus musculus [8]): 20.9%
- Dose/organ (Mus musculus [9]): 0.05%
- Dose/organ (Mus musculus [10]): 1.54%
- Dose/organ (Mus musculus [11]): 4.28%
- Dose/organ (Mus musculus [12]): 0.27%
- Dose/organ (Mus musculus [13]): 0.04%
- Dose/organ (Mus musculus [14]): 2.9%
- Dose/organ (Mus musculus [15]): 1.46%
- Dose/organ (Mus musculus [16]): 0.12%
- Dose/organ (Mus musculus [17]): 0.18%
- Dose/organ (Mus musculus [18]): 6.32%
- Dose/organ (Mus musculus [19]): 0.26%
- Dose/organ (Mus musculus [20]): 0.31%
- Dose/organ (Mus musculus [21]): 1.56%
- Dose/organ (Mus musculus [22]): 0.06%
- Dose/organ (Mus musculus [23]): 0.2%
- Dose/organ (Mus musculus [24]): 0.16%
- Dose/organ (Mus musculus [25]): 0.01%
- Dose/organ (Mus musculus [26]): 6.08%
- Dose/organ (Mus musculus [27]): 0.02%
Compound: CN(C)c1ccc(-c2cn3cc(I)ccc3n2)cc1

From ChEMBL document CHEMBL1145100, “Structure-activity relationship of imidazo[1,2-a]pyridines as ligands for detecting beta-amyloid plaques in the brain” (J Med Chem, 2003)
